The test system of data set [1] is L1210. As to the kind of experiment: Antitumor activity against mouse L1210 cells allografted in BDF1 mouse assessed as increase of host life span at 100 mg/kg, ip qd for 5 days. It is filed as functional. The note with it: route intraperitoneal. Summed up:
(§1)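 BDF1 mice were given 1×10^5 L1210 cells ip. Compound was dissolved or suspended in 0.9% NaCl with 0.1% HCO-60 and given ip daily for 5 days, starting 24 h after inoculation. Groups had 6–10 mice. ILS = (T/C − 1) × 100, from mean survival time of treated versus control mice, observed over 60 days.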

A short description of data set [2]: Toxicity in ip dosed ICR mouse up to 3 weeks. The note with it: in vivo. It is filed as organism-based. Summed up: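 Maximum tolerated dose was set from a single ip injection into three female ICR mice weighing 20–21 g, followed by 3 weeks of observation.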
In data set [3] the test system is L1210. As to the kind of experiment: Antitumor activity against mouse L1210 cells allografted in BDF1 mouse assessed as increase of host life span at 25 mg/kg, ip qd for 5 days. The note with it: route intraperitoneal. It is filed as functional. Summed up: as §1
For data set [4], the system named is L1210. Briefly: Antitumor activity against mouse L1210 cells allografted in BDF1 mouse assessed as increase of host life span at 6.25 mg/kg, ip qd for 5 days. It is filed as functional. The note with it: route intraperitoneal. An outline of the steps:
as §1

In data set [5] the test system is L1210. As to the kind of experiment: Antitumor activity against mouse L1210 cells allografted in BDF1 mouse assessed as increase of host life span at 100 mg/kg, po qd for 5 days. Format: functional. An outline of the steps: (§2)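 L1210 cells (1×10^5) were implanted ip in BDF1 mice. Oral dosing began 24 h later and ran once daily for 5 days, with compound in 0.9% saline containing 0.1% HCO-60 as solution or suspension. Six to ten mice per group. Percent ILS was (T/C − 1) × 100 on mean survival time, with a 30-day observation period.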

Data set [6] has as its system L1210. Briefly: Antitumor activity against mouse L1210 cells allografted in BDF1 mouse assessed as increase of host life span at 200 mg/kg, po qd for 5 days. It is filed as functional. Summed up:
as §2

Structures are written as SMILES.

For the compound `Cl.N=c1ccn2c(n1)O[C@@H]1[C@H](OC(=O)CCCCCCCCCCBr)[C@@H](COC(=O)CCCCCCCCCCBr)O[C@H]12`, the values for the Activity with L1210 [1], in the data set on L1210 [3] and in the data set on L1210 [4] were 145.9%, 61.5% and 12.8%, respectively. The compound further yielded an MTD at 504 h in data set [2] of 300 mg/kg.

For the compound `Cc1ccc(C(=O)OC[C@H]2O[C@@H]3[C@H](Oc4nc(=N)ccn43)[C@@H]2OC(=O)c2ccc(C)cc2)cc1.Cl`, the Activity in the data set on L1210 [1] was found to be 81.3%; with L1210 [5] it was 14.7%; with L1210 [6], 30.7%; in the data set with L1210 [3], 37.3%. Besides, in data set [2], the MTD at 504 h worked out at 750 mg/kg.

Regarding `C=CCCCCCCCCC(=O)OC[C@H]1O[C@@H]2[C@H](Oc3nc(=N)ccn32)[C@@H]1OC(=O)CCCCCCCCC=C.Cl`, the results for the Activity with L1210 [1], in the data set on L1210 [3] and in the data set with L1210 [4] were 97.5%, 51.3% and 17.9%, respectively. The compound also yielded an MTD at 504 h in data set [2] of 300 mg/kg.

In the case of `CC(=O)O[C@H]1[C@H]2Oc3nc(=N)ccn3[C@@H]2O[C@@H]1COP(=O)(O)O`, the Activity was determined as 57.3% in the data set on L1210 [1], 13.3% in the data set on L1210 [5], 46.9% with L1210 [6] and 30.7% with L1210 [3]. The MTD at 504 h in data set [2] was more than 1500 mg/kg.

On to `CCCCCCCCCCCCOCCC(=O)OC[C@H]1O[C@@H]2[C@H](Oc3nc(=N)ccn32)[C@@H]1OC(=O)CCOCCCCCCCCCCCC.Cl`, for which the Activity in the data set with L1210 [1] is reported as more than 595%; with L1210 [3], 118%; with L1210 [4], 30.8%. In data set [2], this compound showed an MTD at 504 h of 500 mg/kg.

Regarding `F[B-](F)(F)F.[NH2+]=c1ccn2c(n1)O[C@@H]1[C@H](OC(=O)CCCl)[C@@H](COC(=O)CCCl)O[C@H]12`, the results for the Activity in the data set with L1210 [5] and with L1210 [6] were 9% and 38.5%, respectively.

Regarding `CCCCSCCCCCCCCCCC(=O)OC[C@H]1O[C@@H]2[C@H](Oc3nc(=N)ccn32)[C@@H]1OC(=O)CCCCCCCCCCSCCCC.Cl`, the Activity with L1210 [1] is recorded as more than 624.3%; with L1210 [5], 4%; with L1210 [6], 13.3%; in the data set with L1210 [3], 164%; in the data set with L1210 [4], 26.7%. This compound displayed an MTD at 504 h in data set [2] of 500 mg/kg.

With `CC(C)(C)c1ccc(C(=O)OC[C@H]2O[C@@H]3[C@H](Oc4nc(=N)ccn43)[C@@H]2OC(=O)c2ccc(C(C)(C)C)cc2)cc1.Cl`, the Activity in the data set with L1210 [1] was found to be 116.7%; with L1210 [5], 22.7%; with L1210 [6] it was 26.7%; in the data set on L1210 [3], 84%; with L1210 [4], 26.7%. Moreover, in data set [2], the MTD at 504 h is 300 mg/kg.

In the case of `Cc1ccc(S(=O)(=O)NCCCCCCCCCCC(=O)OC[C@H]2O[C@@H]3[C@H](Oc4nc(=[NH2+])ccn43)[C@@H]2OC(=O)CCCCCCCCCCNS(=O)(=O)c2ccc(C)cc2)cc1.F[B-](F)(F)F`, the Activity in the data set on L1210 [1] is 140%; with L1210 [3], 90%; with L1210 [4], 12.5%. In data set [2], this compound showed an MTD at 504 h of 500 mg/kg.

As for `CCCCCCCCCCCOC(=O)CCC(=O)OC[C@H]1O[C@@H]2[C@H](Oc3nc(=N)ccn32)[C@@H]1OC(=O)CCC(=O)OCCCCCCCCCCC.Cl`, the Activity is recorded as 94.6% in the data set on L1210 [1], 10.8% with L1210 [5], 43.6% in the data set with L1210 [3] and 15.4% in the data set with L1210 [4]. In data set [2], this compound returned an MTD at 504 h of 750 mg/kg.

Turning to `CCOC(=O)CCC(=O)OC[C@H]1O[C@@H]2[C@H](Oc3nc(=N)ccn32)[C@@H]1OC(=O)CCC(=O)OCC.Cl`, the Activity in the data set with L1210 [1] was found to be 35.4%; with L1210 [5] it was 21.6%; with L1210 [3], 12.4%. Also, the MTD at 504 h in data set [2] was more than 1000 mg/kg.

Turning to `CCCC(=O)NCCCCCCCCCCC(=O)OC[C@H]1O[C@@H]2[C@H](Oc3nc(=N)ccn32)[C@@H]1OC(=O)CCCCCCCCCCNC(=O)CCC.Cl`, the results for the Activity with L1210 [1], with L1210 [3] and in the data set with L1210 [4] were 92.3%, 51.3% and 20.5%, respectively. This compound also gave an MTD at 504 h in data set [2] of 500 mg/kg.

Regarding `F[B-](F)(F)F.[NH2+]=c1ccn2c(n1)O[C@@H]1[C@H](OC(=O)CCCCCCCCCCN3C(=O)c4ccccc4C3=O)[C@@H](COC(=O)CCCCCCCCCCN3C(=O)c4ccccc4C3=O)O[C@H]12`, the Activity in the data set on L1210 [1] is reported as more than 510.3%; in the data set on L1210 [3], 76.9%; in the data set with L1210 [4] it was 23.1%. The same compound displayed an MTD at 504 h in data set [2] of 500 mg/kg.

`Cl.N=c1ccn2c(n1)O[C@@H]1[C@H](OC(=O)/C=C/c3ccco3)[C@@H](COC(=O)/C=C/c3ccco3)O[C@H]12`: the Activity in the data set with L1210 [1] is on record as 54.7%; in the data set on L1210 [5], 20%; with L1210 [6], 26.7%; with L1210 [3], 20%. Moreover, in data set [2], the MTD at 504 h was 300 mg/kg.

On to `CCCCCCCC(=O)O[C@H]1[C@H]2Oc3nc(=N)ccn3[C@@H]2O[C@@H]1COP(=O)(O)O`, for which the Activity came to 76% in the data set with L1210 [1], 50.7% with L1210 [6], 50.7% with L1210 [3] and 6.3% in the data set on L1210 [4]. The same compound came in with an MTD at 504 h in data set [2] of 500 mg/kg.

For `CCOC(=O)CCCCCCCCCCCCCCC(=O)OC[C@H]1O[C@@H]2[C@H](Oc3nc(=N)ccn32)[C@@H]1OC(=O)CCCCCCCCCCCCCCC(=O)OCC.Cl`, the Activity amounted to 37.3% in the data set on L1210 [1], 6.7% in the data set with L1210 [5] and 10.7% with L1210 [3].

In the case of `F[B-](F)(F)F.[NH2+]=c1ccn2c(n1)O[C@@H]1[C@H](OC(=O)CCCCCCCCCCNC(=O)c3ccccc3)[C@@H](COC(=O)CCCCCCCCCCNC(=O)c3ccccc3)O[C@H]12`, the Activity in the data set with L1210 [1] is more than 292.3%; in the data set on L1210 [3] it was 100%; with L1210 [4] it was 38.5%. The compound further yielded an MTD at 504 h in data set [2] of 500 mg/kg.

As for `Cl.N=c1ccn2c(n1)O[C@@H]1[C@H](O)[C@@H](CO)O[C@H]12`, the Activity was found to be 76.9% with L1210 [1], 32.5% in the data set on L1210 [5], 69.2% in the data set on L1210 [6] and 42.3% in the data set on L1210 [3]. In data set [2], the MTD at 504 h came to 3000 mg/kg.

As to `CCCCCCCCCCCCCCCC(=O)O[C@H]1[C@H]2Oc3nc(=N)ccn3[C@@H]2O[C@@H]1COP(=O)(O)O`, the Activity in the data set with L1210 [1] is reported as more than 441.1%; in the data set with L1210 [6], 43%; in the data set with L1210 [3], 116.4%; with L1210 [4], 27.4%. Also, in data set [2], the MTD at 504 h worked out at 500 mg/kg.

As for `CCCC(=O)OCCCCCCCCCCC(=O)OC[C@H]1O[C@@H]2[C@H](Oc3nc(=N)ccn32)[C@@H]1OC(=O)CCCCCCCCCCOC(=O)CCC.Cl`, the Activity with L1210 [1] came out at 86.7%; in the data set with L1210 [5], 13.3%; with L1210 [6] it was 33.3%; in the data set on L1210 [3], 66.7%; in the data set on L1210 [4] it was 5.1%. The compound further displayed an MTD at 504 h in data set [2] of 300 mg/kg.

Regarding `CCCCC(=O)O[C@H]1[C@H]2Oc3nc(=N)ccn3[C@@H]2O[C@@H]1COP(=O)(O)O`, the Activity in the data set with L1210 [1] came out at 64.6%; in the data set on L1210 [5], 22.7%; with L1210 [6], 45.6%; in the data set with L1210 [3], 37%; with L1210 [4], 15.8%. In data set [2], the MTD at 504 h worked out at 750 mg/kg.

Turning to `CCCCCCCCCCCCCCCC(=O)OC[C@H]1O[C@@H]2[C@H](Oc3nc(=N)ccn32)[C@@H]1OC(=O)CCCCCCCCCCCCCCC.Cl`, the Activity is given as more than 528.2% with L1210 [1]; 0% in the data set on L1210 [5]; 22.5% in the data set on L1210 [6]; 151.3% in the data set on L1210 [3]; 59% with L1210 [4]. For the same compound, the MTD at 504 h in data set [2] turned out to be 750 mg/kg.

The values are drawn from ChEMBL document CHEMBL3227981, “Studies on biologically active nucleosides and nucleotides. 5. Synthesis and antitumor activity of some 2,2'-anhydro-1-(3',5'-di-O-acyl-beta-D-arabinofuranosyl)cytosine salts and 2,2'-anhydro-1-(3'-O-acyl-beta-D-arabinofuranoxyl)cytosine 5'-phosphates” (J Med Chem, 1979).
